What was measured:
[1] = test system: Ub-FL reporter in HeLa cervical cancer cells; experiment: Ubiquitin-Firefly luciferase; assay type: cell-based, human; details: combination of Bortezomib (5nM) and compound 2 (1µM)
In short: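 HeLa cells were transfected with either the Ub-FL reporter (four ubiquitin G76V copies fused N-terminal to firefly luciferase) or the CMV-FL control. They were replated 24 h later at 1×10^4 cells/well and left 18 h to attach. Cells then received bortezomib 5 nM, test compound 1 µM, or both for 6 h. Lysate luciferase was read as RLU, given as % of control, from three independent experiments with SE.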

[2] = test system: chymotrypsin-like (CT-like) activity of proteasomes isolated from LCLs; experiment: Proteasome chymotrypsin-like activity, fluorogenic substrate Suc-LLVY-AMC; assay type: biochemical; details: 10 µM compound
In short: (§1)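 Proteasomes came from lymphoblastoid cells lysed by glass-bead vortexing in Tris pH 7.5, MgCl2, DTT, ATP and sucrose buffer. They were semipurified by centrifugation and 100,000g ultracentrifugation. Preparations were pretreated with test compound for 30 min at 37°C, then assayed 45 min at 37°C with Suc-LLVY-AMC (CT-like), Boc-LRR-AMC (T-like) or Ac-YVAD-AMC (PGPH/caspase-like). Reactions were SDS-quenched and read at ex 380/em 440 nm. Results are % inhibition versus untreated; IC50 is the mean of three determinations.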

[3] = test system: HeLa cervical cancer cells; experiment: Cellular morphology by phase contrast microscopy; assay type: cell-based, human; details: combination of Bortezomib (5nM)+compound 2 (1 µM), 48 hours
[4] = test system: HeLa cervical cancer cells; experiment: Combination with Bortezomib, XTT viability, isobologram / combination index; assay type: cell-based, human
[5] = test system: ME180 cervical cancer cells (HPV58+); experiment: XTT cell viability assay, ME180; assay type: cell-based, human; details: 48 hours
[6] = test system: primary human Keratinocytes; experiment: XTT cell viability assay, primary Keratinocytes; assay type: cell-based; details: 48 hours
[7] = test system: HeLa cells; experiment: Washout experiment, residual cell viability; assay type: cell-based, human; details: HeLa cells briefly treated
In short: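 HeLa cells grown in DMEM with 10% FBS, penicillin/streptomycin, 5% CO2. Cells were briefly exposed to the test compound or bortezomib (reversible-inhibitor reference), then washed out; non-washout cultures served as comparison. Viability was read by XTT: seeded at 1,000 cells/well, 4 h with XTT labeling mixture, absorbance at 450 nm. Run in triplicate, mean ± SE.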

[8] = target: Cathepsin D (Homo sapiens, UniProt P07339); experiment: Residual Cathepsin D activity in HeLa cells; assay type: cell-based; details: concentrations up to 50 µM
Cathepsin D, sequence (P07339 65-412): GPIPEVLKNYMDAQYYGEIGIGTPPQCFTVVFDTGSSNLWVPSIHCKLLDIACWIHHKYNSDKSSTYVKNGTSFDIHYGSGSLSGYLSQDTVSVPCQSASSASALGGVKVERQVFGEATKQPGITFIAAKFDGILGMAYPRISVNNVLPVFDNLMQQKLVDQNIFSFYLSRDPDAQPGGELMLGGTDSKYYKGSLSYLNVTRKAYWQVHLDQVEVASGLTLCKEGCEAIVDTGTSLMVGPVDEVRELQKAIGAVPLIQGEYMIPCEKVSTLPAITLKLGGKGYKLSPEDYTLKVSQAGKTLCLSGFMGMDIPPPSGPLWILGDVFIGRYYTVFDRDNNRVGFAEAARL

[9] = test system: Calpain; experiment: Residual Calpain activity in HeLa cells; assay type: cell-based, human; details: concentrations up to 50 µM
[10] = test system: peptidylglutamyl peptide hydrolyzing-like (PGPH-like) activity of proteasomes isolated from LCLs; experiment: Proteasome PGPH-like activity, fluorogenic substrate Ac-YVAD-AMC; assay type: biochemical; details: for inhibition of PGPH-like activity of 20S proteasome: 10 µM compound; for IC50: read-out: Isolated enzyme IC50(µM) PGPH-like, proteasomes isolated from LCLs, average of three independent determinations
In short: as §1

[11] = test system: SiHa cervical cancer cells (HPV16+); experiment: XTT cell viability assay, SiHa; assay type: cell-based, human; details: 48 hours
[12] = test system: trypsin-like (T-like) activity of proteasomes isolated from LCLs; experiment: Proteasome trypsin-like activity, fluorogenic substrate Boc-LRR-AMC; assay type: biochemical; details: 10 µM compound
In short: as §1

[13] = test system: poly-ubiquitinated proteins in HeLa cervical cancer cells; experiment: Immunoblot analysis of poly-ubiquitinated proteins in HeLa cells; assay type: cell-based, human; details: eight hours treatment
In short: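 HeLa cells were grown in DMEM with 10% FBS, penicillin and streptomycin at 5% CO2, then treated for 8 h with or without test compound at several concentrations. Bortezomib served as the positive control. Poly-ubiquitinated proteins were detected by immunoblot, with β-actin as the loading control.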

| SMILES | inhibition of chymotrypsin-like (CT-like) activity of 20S proteasome [2] | cell viability after washout compared to non-washout cultures [7] | inhibition of PGPH-like activity of 20S proteasome [10] | inhibition of trypsin-like (T-like) activity of 20S proteasome [12] | levels of poly-ubiquitinated proteins [13] | IC50 [10] [µM] | further results |
| --- | --- | --- | --- | --- | --- | --- | --- |
| O=C1/C(=C/c2ccc(Cl)c(Cl)c2)CN(C(=O)N[C@@H](Cc2ccccc2)C(=O)O)C/C1=C\c1ccc(Cl)c(Cl)c1 [Compound 2] | nearly fully abrogated | partial recovery in cell viability | nearly fully abrogated | nearly fully abrogated | – | – | stabilization of the Ub-FL degron compared to single agents alone [1]: significantly enhance the stabilization; morphological changes compared to single treatment alone [3]: greater apoptotis-associated morphological changes; Combination Index (CI) ([4]; Bortezomib 3.95 nmol/L / compound 2 2.5 mM/L): 0.6; Combination Index (CI) ([4]; Bortezomib 6.125 nmol/L / compound 2 1.64 mM/L): 0.6; Combination Index (CI) ([4]; Bortezomib 7.5 nmol/L / compound 2 1.06 mM/L): 0.59; interaction of the combination with Bortezomib by isobologram analysis ([4]; checker board dilution series, XTT): highly synergistic; effect on viability of ME180 [5]: dose-dependent drop; effect on viability of primary human Keratinocytes [6]: minimal effects; inhibitory capacity toward Cathepsin D activity [8]: no inhibitory capacity; inhibitory capacity toward Calpain activity [9]: no inhibitory capacity; effect on viability of SiHa [11]: dose-dependent drop |
| CC(C)C[C@H](NC(=O)[C@H](Cc1ccccc1)NC(=O)c1cnccn1)B(O)O [Bortezomib, reference compound] | – | partial recovery in cell viability | – | – | increase | – | – |
| CC(C)C[C@H](NC(=O)N1C/C(=C\c2ccc(Cl)c(Cl)c2)C(=O)/C(=C/c2ccc(Cl)c(Cl)c2)C1)C(=O)O [Compound 4] | partial inhibition | – | partial inhibition | partial inhibition | – | > 10 | – |
| O=C(O)CC[C@H](NC(=O)N1C/C(=C\c2ccc(Cl)c(Cl)c2)C(=O)/C(=C/c2ccc(Cl)c(Cl)c2)C1)C(=O)O [Compound 5] | – | – | – | – | no changes | – | – |
| O=C1/C(=C/c2ccc(Cl)c(Cl)c2)CN(C(=O)N[C@@H](Cc2ccc(O)cc2)C(=O)O)C/C1=C\c1ccc(Cl)c(Cl)c1 [Compound 3] | partial inhibition | – | partial inhibition | partial inhibition | – | > 10 | – |

Source: paper PMC3204583 (Journal of medicinal chemistry, 2010)
